From ChEMBL document CHEMBL1140185, “Conjugated chitosan as a novel platform for oral delivery of paclitaxel” (J Med Chem, 2008) come the findings set out here.

Data set [1] relates to NCI-H358. The data set can be described thus: Anticancer activity against human NCI-H358 cells by MTT assay. The class given is functional, cell-based. A general note: Tetrazolium assays rely on reduction of a dye to a coloured formazan, in cell work by metabolically active cells.
The subject of a further data set is SK-OV-3. In words: Anticancer activity against human SKOV3 cells by MTT assay. In kind it is functional, cell-based.
Another data set deals with MDA-MB-231. In words: Anticancer activity against human MDA-MB-231 cells by MTT assay.
The nature of data set [2]: Drug uptake in tumor of iv dosed C57BL/6 mouse bearing mouse B16F10 cells after 30 mins. In kind it is ADME, organism-based, C57BL6, Neoplasm, B16-F10. The conditions noted are these: in vivo, 0.5 h.
Data set [3] in a line: Oral bioavailability in cyclosporine A pretreated ICR mouse. The conditions noted are these: in vivo, in the assay text read “in ICR mouse” for “in cyclosporine A pretreated ICR mouse”. The class given is ADME, organism-based. The procedure, abridged: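 ICR mice (25-30 g) fasted 12 h, then gavaged with PTX or conjugate (PTX-equivalent). The oral solution included 15 mg/kg cyclosporine A where given. Retro-orbital blood spun at 3000g for 20 min; plasma PTX measured by HPLC. n = 4-5.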

Data set [4] in a line: Half life in ICR mouse at 10 mg/kg, iv. The class given is ADME, organism-based. More on the design: dose 10 mg/kg, route intravenous. The conditions noted are these: in vivo. The method, boiled down:
(§1)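 ICR mice (25-30 g). IV arm: 10 mg/kg PTX in cremophor EL/ethanol via tail vein. Oral arm: 5 or 10 mg PTX-equivalent/kg conjugate in 10% DMSO by gavage after a 12 h fast. Retro-orbital blood taken into sodium citrate and spun 800g for 20 min. Plasma extracted with ethyl acetate; free PTX measured by HPLC. Oral bioavailability is relative to 10 mg/kg IV. n = 5.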

Data set [5] can be described thus: AUC (0 to 48 hrs) in ICR mouse at 10 mg/kg, iv. The class given is ADME, organism-based. More on the design: time < 48 hr, dose 10 mg/kg, route intravenous. The conditions noted are these: plasma. The procedure, abridged: as §1
Data set [6] concerns Mus musculus. The data set can be described thus: Bioavailability in ICR mouse at 10 mg/kg, iv. The following applies: in vivo. In kind it is ADME, organism-based. The procedure, abridged: as §1
In data set [7] the test system is NCI-H358. The data set can be described thus: Antitumor activity against human NCI-H358 cells xenografted NCR nu/nu mouse assessed as suppression of tumor growth at 10 mg/kg, iv. The class given is functional. The procedure, abridged: (§2)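 Female athymic NCR nu/nu mice (20-25 g), inoculated sc with about 6 × 10^6 NCI-H358 cells. Dosing began at tumors ≥150 mm3: 10 mg/kg/day formulated PTX iv, or conjugate po, every other day for six doses. Saline and LMWC controls. Caliper volumes taken as (1/2)(L × W2), and body weight tracked. n = 8-12; Student's t-test.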
For orientation: A xenograft is tissue or cells of one species grown in another, often human tumour cells in immunodeficient mice.

Data set [8] has as its system Mus musculus. In words: Toxicity in human NCI-H358 cells xenografted NCR nu/nu mouse assessed as decrease in body weight at 10 mg/kg, iv. In kind it is organism-based. More on the design: dose 10 mg/kg, route intravenous. The conditions noted are these: in vivo. The procedure, abridged:
as §2

Values after ≈ are worked out from the molar mass of the structure shown.

A word on the IC50: it is the concentration at which inhibition is half-maximal. High values mean weaker potency in that assay, low ones greater potency in that assay. Broadly, the bioavailability is dose-corrected exposure relative to a reference, in per cent. The term half-life denotes the time needed for the level to fall by half in the phase considered. One may read the AUC(0-t) as the area under the concentration-time curve up to a stated or last time point. High values mean high exposure, low ones low exposure.

Regarding `CC(=O)O[C@H]1C(=O)[C@@]2(C)[C@H]([C@H](OC(=O)c3ccccc3)[C@]3(O)C[C@H](OC(=O)[C@H](O)[C@@H](NC(=O)c4ccccc4)c4ccccc4)C(C)=C1C3(C)C)[C@]1(OC(C)=O)CO[C@@H]1C[C@@H]2O` [PACLITAXEL], the IC50 is 3.8 µg/mL (≈ 4.45 µM) in the data set with NCI-H358 [1], 4 µg/mL (≈ 4.68 µM) with SK-OV-3 and 3.9 µg/mL (≈ 4.57 µM) in the data set with MDA-MB-231. Moreover, the Drug uptake in data set [2] stood at 0.5%. The bioavailability in data set [3] was 0.23%. In [4], this molecule had a half-life of 33.6 min. Also, the area under the curve AUC(0-t) at 48 h in data set [5] turned out to be 35300 ng·h/mL. In the data set with Mus musculus [6], this molecule returned an F of 100%. For the same molecule, the Activity is recorded as 80% in the data set with NCI-H358 [7] and “Toxic” with Mus musculus [8].
